Source: PubChem BioAssay (several laboratories)
Hits are enriched below; roughly 4.1% of the tested compounds scored in any of these assays.
ROMK mod – modulates human ROMK potassium channel activity | Tet-inducible ROMK, thallium flux fluorescence; actives lie on both sides | B-score at 10 µM | 130,000 compounds, 2% hits | AID 1918;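 active = signal ratio slope over the read window, or its plate-corrected B-score, at least 3 SD from the plate mean, either direction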;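 note: B-score of the F/F0 ratio slope over 7 to 12 s after thallium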
Target sequence (P48048 whole entry, looked up): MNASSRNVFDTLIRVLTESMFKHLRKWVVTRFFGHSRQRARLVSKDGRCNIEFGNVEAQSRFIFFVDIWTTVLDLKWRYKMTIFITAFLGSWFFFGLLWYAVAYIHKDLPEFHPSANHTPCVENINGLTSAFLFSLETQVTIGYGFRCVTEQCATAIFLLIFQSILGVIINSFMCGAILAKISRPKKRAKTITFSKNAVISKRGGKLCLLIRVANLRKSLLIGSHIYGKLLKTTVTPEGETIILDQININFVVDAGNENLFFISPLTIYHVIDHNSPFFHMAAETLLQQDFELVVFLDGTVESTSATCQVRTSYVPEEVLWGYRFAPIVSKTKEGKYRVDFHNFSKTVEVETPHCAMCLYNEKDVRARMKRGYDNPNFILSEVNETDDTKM
Redox H2O2 prof – compounds producing H2O2 with reducing agent – biochemical, NIH compound library profiling, artefact control for MLSCN library redox annotation, primary screen; activation, % at 10 µM; DTT-dependent redox cycling H2O2, phenol red/HRP absorbance; 100% = 100 µM peroxide control, 0% = buffer; 200,000 compounds, 0.03% hits;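 active = activation of at least 50% relative to the plate's high and low controls in the primary single-dose screen; inactive = activation below 50%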;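 note: compound incubated with DTT at 0.8 mM final as the reducing agent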
KCC2 mod – KCC2 (human) Cl- transport modulation; KCC2 cells, thallium flux FluoZin-2 fluorescence; B-score of Tl+ flux slope (higher = more flux/activation; lower = inhibition) at 10 µM; 190,000 compounds, 2.2% hits; AID 1456;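 active = thallium flux slope and its plate-corrected score both differing from the plate sample mean at a set confidence after two filtering rounds, in either direction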;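 note: slope of fluorescence scaled to starting intensity during 10 to 20 s after thallium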
Dynein transport – blocks dynein driven cargo transport along microtubules | 3617.4 mouse cells, GR-EGFP nuclear translocation imaging; test concentration mostly 20 µM; stimulated with dexamethasone, 1 µM; hits give low values | AID 1381 | z-score, hits read low | 220,000 compounds, 0.47% hits;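 active = plate z-score of nuclear minus cytoplasmic receptor signal below a set negative limit, without overly bright fluorescence or cell loss, cut at about -3.5 in these data, passing the limit was not always enough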;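 note: z-score of nuclear minus cytoplasmic ring GR-EGFP intensity difference per well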
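Also added – dexamethasone, 1.0 µM final · Buffer or medium – tet-free, stripped-serum medium · Schedule – induction 48 h, compound 1 h, agonist 30 min · Detection – formaldehyde fixation, Hoechst nuclear stain, 10x automated fluorescence imaging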
Autophagy mod – autophagy modulation, high-content screen; MEF GFP-LC3 puncta imaging; test concentration mostly 10 µM; calls only at 10 µM (by protocol); 190,000 compounds, 0.98% hits; AID 463193;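 active = percentage of spot-positive cells more than 3 SD above its plate mean, without a fluorescence outlier flag or 80% toxicity; inconclusive = no clear call, values can overlap the other calls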
KCC2 secondary – KCC2 (human) modulation, secondary assay; shares compounds with KCC2 mod; HEK293-KCC2, thallium flux, FluoZin2 fluorescence; hits give high values; normalised thallium flux (F/F0 slope) at 10 µM; 3,700 compounds, 15% hits;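 active = thallium flux slope above the same plate's solvent-only control mean plus 3 SD; inconclusive = the two replicate wells disagree; inactive = no significant difference from solvent-only control wells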
KCC2 bumet counter – thallium flux despite bumetanide block in KCC2 cells, secondary assay 3 | 3,700 compounds, 49% hits | HEK293-KCC2 + bumetanide/ouabain, thallium flux FluoZin2; hits give high values | shares compounds with KCC2 mod | normalized thallium flux at 10 µM;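 active = thallium entry rate above the same plate's blocked-transporter control wells by more than 3 SD; inconclusive = the two repeat wells disagree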;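 note: raw slope of fluorescence over initial fluorescence between 10 and 20 s after thallium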
KCC2 secondary2 – confirmation of human KCC2 transport modulators | AID 1715 | 3,700 compounds, 23% hits | shares compounds with KCC2 mod | HEK293-KCC2, thallium flux FluoZin2 fluorescence; actives lie on both sides; F/F0 rise rate, 10–20 s post-thallium | normalized thallium flux at 10 µM;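 active = thallium flux slope more than 3 SD above or below the plate's solvent-only control mean, mostly below; inconclusive = the two repeat wells disagreed; inactive = no significant shift from solvent-only controls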
HEK counter1 – acts in parental HEK cells, KCC2 counter-screen; shares compounds with KCC2 mod; HEK293 parental cells, thallium flux FluoZin2, ouabain; baseline-ratio fluorescence slope, 10–20 s after thallium; thallium flux rate (normalised fluorescence) at 10 µM; 3,700 compounds, 46% hits;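 active = thallium flux rate significantly above the same plate's solvent-only control wells, beyond their mean plus 3 SD; inconclusive = the two replicate wells gave conflicting results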
KCC2 retest ouab – KCC2 (human) modulation, ouabain retest; HEK293-KCC2, thallium flux FluoZin2 fluorescence; bidirectional: low = inhibitor, high = activator; raw Tl+ flux slope (below DMSO = inhibition, above = activation) at 10 µM; 3,700 compounds, 48% hits; shares compounds with KCC2 mod;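 active = thallium flux slope beyond 3 SD from same-plate DMSO control mean in most replicates, usually higher, sometimes lower; inconclusive = repeat tests gave conflicting results; inactive = no significant difference from controls in most replicates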;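 note: slope of initial-normalized fluorescence between seconds 10 and 20 after thallium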
HEK293 Tl flux2 – parental HEK flux effect, counter-screen 2. shares compounds with KCC2 mod. HEK293 parental, thallium flux FluoZin-2 fluorescence slope. thallium flux slope at 10 µM. 3,700 compounds, 33% hits. AID 1718;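 active = thallium flux slope above the same plate's solvent-control mean plus 3 SD in both duplicate wells; inconclusive = duplicate wells that disagreed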;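 note: run without ouabain in cells lacking the KCC2 cotransporter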
Of the large screens only hits and unclear results are named; the others gave an inactive call (follow-up assays come after a bar, where shown).

Cc1ccc(N(CCC#N)C(=O)CSc2ccc3c(c2)OCCO3)cc1	none (no result: ROMK mod)
Cc1c(-n2cc(C(=O)c3cc(F)ccc3O)cc(C#N)c2=O)c(=O)n(-c2ccccc2)n1C	none
Cc1[nH]c2ccccc2c1Cc1n[nH]c(=S)n1C	KCC2 mod -6.37 (no result: ROMK mod) | KCC2 secondary inactive | KCC2 bumet counter inactive | KCC2 secondary2 0.0237 | HEK counter1 inactive | KCC2 retest ouab 0.0109 | HEK293 Tl flux2 inactive
CCN(CC)CCCNC(=O)CC1Oc2ccc(C)cc2NC1=O (stereo unspecified)	none (no result: ROMK mod, KCC2 mod)
COc1ccc(-c2cc(-c3nnc(COC(=O)c4ccncc4)o3)c3ccccc3n2)cc1OC	none
CC(C)c1ccc(/C=N/n2cnnc2)cc1	none (no result: Redox H2O2 prof, Autophagy mod)
CC(NC(=O)c1ccco1)C(=O)OCc1cccc(Cl)c1 (stereo unspecified)	KCC2 mod 6.15 | KCC2 secondary inactive | KCC2 bumet counter inactive | KCC2 secondary2 inactive | HEK counter1 inactive | KCC2 retest ouab inactive | HEK293 Tl flux2 inactive
O=c1c2ccccc2c(C=NCc2ccccn2)c(O)n1-c1ccccc1Cl	none
COc1ccc(/C(C)=N/NS(=O)(=O)c2cc(C)ccc2C)c(OC)c1	none
CC1CCCN(C(=O)c2ccc3c(=O)n(C4CCCC4)c(=S)[nH]c3c2)C1 (stereo unspecified)	KCC2 mod 15.5 | KCC2 secondary inactive | KCC2 bumet counter 0.0248 | KCC2 secondary2 inconclusive | HEK counter1 0.0224 | KCC2 retest ouab inconclusive | HEK293 Tl flux2 inactive
CC(Sc1ccccc1)C(=O)NN=C1CCCCCCC1 (stereo unspecified)	none
Cc1[nH]c2ccccc2c1Cc1n[nH]c(=S)o1	KCC2 mod -3.36 (no result: ROMK mod) | KCC2 secondary inactive | KCC2 bumet counter inactive | KCC2 secondary2 0.022 | HEK counter1 inactive | KCC2 retest ouab 0.0414 | HEK293 Tl flux2 inactive
Cc1ccc(COc2ccccc2-c2cc(C(=O)N/N=C/c3cccnc3)[nH]n2)cc1	KCC2 mod -5.5 (no result: ROMK mod, Redox H2O2 prof, Autophagy mod) | KCC2 secondary inactive | KCC2 bumet counter inactive | KCC2 secondary2 inconclusive | HEK counter1 inconclusive | KCC2 retest ouab 0.012 | HEK293 Tl flux2 inactive
COc1ccccc1[C@@H]1C(c2cccc(C)c2)=NN(c2ccccc2)[C@H]1C(=O)N1CCOC1=O	none
Cc1ccccc1-n1c(O)c(/C=N/N2CCCCC2c2cccnc2)c(=O)[nH]c1=O (stereo unspecified)	none (no result: ROMK mod)
CC(NC(=O)CNC(=S)N(Cc1cccs1)C1CCCC1)c1ccccc1 (stereo unspecified)	none
Cn1c(=O)cc(SCC(=O)N2CCN(c3ccccn3)CC2)c2ccccc21	KCC2 mod -3.53 (no result: ROMK mod) | KCC2 secondary inactive | KCC2 bumet counter inactive | KCC2 secondary2 inactive | HEK counter1 inactive | KCC2 retest ouab 0.0178 | HEK293 Tl flux2 inactive
O=C(Cc1ccc([N+](=O)[O-])cc1)NCc1ccc2c(c1)OCO2	none (no result: ROMK mod)
N#Cc1c(NC(=S)NC(=O)Cc2cccs2)sc2c1CCCCC2	KCC2 mod 7.41 | KCC2 secondary inactive | KCC2 bumet counter 0.0197 | KCC2 secondary2 inactive | HEK counter1 0.00934 | KCC2 retest ouab inconclusive | HEK293 Tl flux2 inactive
O=C(NCc1ccco1)c1ccc(Br)c(S(=O)(=O)N2CCCCC2)c1	none (no result: KCC2 mod) | KCC2 secondary inactive | KCC2 bumet counter inactive | KCC2 secondary2 inconclusive | HEK counter1 inactive | KCC2 retest ouab inactive | HEK293 Tl flux2 inactive
Cc1cccc(NC(=O)COc2ccc(/C=C\c3[nH]c(=O)[nH]c(=O)c3[N+](=O)[O-])cc2)c1	none
COc1cc(OC)cc(C(=O)NC(=S)NNC(=O)[C@H]2C[C@@H]2c2ccccc2)c1	KCC2 mod 59 (no result: ROMK mod, Redox H2O2 prof, Autophagy mod) | KCC2 secondary 0.023 | KCC2 bumet counter 0.078 | KCC2 secondary2 0.043 | HEK counter1 0.033 | KCC2 retest ouab 0.059 | HEK293 Tl flux2 0.016
O=S(=O)(NCCSc1ccccc1)c1ccc2c(c1)OCCO2	none (no result: KCC2 mod) | KCC2 secondary inconclusive | KCC2 bumet counter inactive | KCC2 secondary2 inactive | HEK counter1 inactive | KCC2 retest ouab inconclusive | HEK293 Tl flux2 inactive
O=C(NC(=S)Nc1ccc(Oc2ccccc2)cc1)c1ccc(Cl)cc1	KCC2 mod 30.8 | KCC2 secondary inactive | KCC2 bumet counter 0.0224 | KCC2 secondary2 inconclusive | HEK counter1 0.0163 | KCC2 retest ouab 0.0278 | HEK293 Tl flux2 0.0137
Cc1ccc(C)c2c(N)c3c(nc12)CCCCC3 (tested in a mixture with another compound)	none
Cc1onc(-c2ccccc2)c1C(=O)NNC(=S)NC(=O)/C=C/c1cccs1	KCC2 mod 6.7 (no result: ROMK mod) | KCC2 secondary inactive | KCC2 bumet counter 0.027 | KCC2 secondary2 inconclusive | HEK counter1 0.016 | KCC2 retest ouab 0.03 | HEK293 Tl flux2 0.018
CCOC(=O)c1sc2nc(Cc3ccc(Cl)cc3)[nH]c(=S)c2c1C	KCC2 mod 79 | KCC2 secondary 0.025 | KCC2 bumet counter 0.12 | KCC2 secondary2 0.038 | HEK counter1 0.052 | KCC2 retest ouab 0.076 | HEK293 Tl flux2 0.026
Cc1ccc2nc(/C(C#N)=C\c3ccc(Oc4ccc(C(F)(F)F)cc4[N+](=O)[O-])cc3)[nH]c2c1	none (no result: ROMK mod)
Cc1onc(-c2ccccc2)c1C(=O)NC(=S)NNC(=O)c1ccco1	KCC2 mod 6.6 (no result: ROMK mod, Redox H2O2 prof, Autophagy mod) | KCC2 secondary inactive | KCC2 bumet counter 0.014 | KCC2 secondary2 inactive | HEK counter1 0.014 | KCC2 retest ouab inactive | HEK293 Tl flux2 0.015
CC1CCC/C(=N\NC(=S)Nc2ccccc2)C1 (stereo unspecified)	KCC2 mod 15 | KCC2 secondary 0.014 | KCC2 bumet counter 0.049 | KCC2 secondary2 inactive | HEK counter1 0.018 | KCC2 retest ouab 0.035 | HEK293 Tl flux2 0.012
Cc1sc2ncnc(SCC(=O)N3CCCC3)c2c1C	none
O=C(Cc1csc(Nc2nc(=S)[nH]c3ccccc23)n1)NCCCN1CCN(c2ccccc2F)CC1	KCC2 mod 20, Autophagy mod active | KCC2 secondary 0.014 | KCC2 bumet counter 0.051 | KCC2 secondary2 0.041 | HEK counter1 0.039 | KCC2 retest ouab 0.062 | HEK293 Tl flux2 0.016
CN1CCN(CC(O)COc2ccc(C34CC5CC(CC(C5)C3)C4)cc2)CC1 (stereo unspecified)	none (no result: ROMK mod)
CCCN1C(=O)c2ccc(C(=O)Nc3nccs3)cc2C1=O	KCC2 mod 6.01 | KCC2 secondary inactive | KCC2 bumet counter inconclusive | KCC2 secondary2 inactive | HEK counter1 inactive | KCC2 retest ouab inactive | HEK293 Tl flux2 inactive
Cc1cc(NC(=O)c2cccc(S(=O)(=O)N3CC(c4ccccc4)CC3=O)c2)no1 (stereo unspecified)	KCC2 mod -5.4 (no result: ROMK mod, Autophagy mod) | KCC2 secondary inconclusive | KCC2 bumet counter inactive | KCC2 secondary2 0.022 | HEK counter1 0.006 | KCC2 retest ouab 0.013 | HEK293 Tl flux2 inconclusive
